# From PubChem
# The list is not random: actives were taken first. Their share in the collection is about 2.2%.
# 697 NFkB inh – inhibitors of the PMA/ionomycin-induced NF-kB reporter in 697 B cells | AID 435022 | 330,000 compounds, 0.33% hits | inhibition, % at 4 µM | 697 B-cell NF-kB luciferase reporter, 16 h; in the data active means inhibition above about 35%
# NR2E3 ag-1 – human photoreceptor-specific nuclear receptor agonism. Q9Y5X4. CHO-S Gal4-NCOR/VP16-NR2E3 two-hybrid, luciferase. inhibition of corepressor binding, % at 3.98 µM. 360,000 compounds, 0.35% hits. AID 602229;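 active means inhibition above the mean of all tested compounds plus 3 SD, cut at about 70% in these data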;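 further: 0% = DMSO with NR2E3 transfected cells and 100% = cells lacking NR2E3 construct; higher means lower luciferase signal from less NR2E3 corepressor binding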
# Target sequence (Q9Y5X4 whole entry, looked up, the tested form may be a part): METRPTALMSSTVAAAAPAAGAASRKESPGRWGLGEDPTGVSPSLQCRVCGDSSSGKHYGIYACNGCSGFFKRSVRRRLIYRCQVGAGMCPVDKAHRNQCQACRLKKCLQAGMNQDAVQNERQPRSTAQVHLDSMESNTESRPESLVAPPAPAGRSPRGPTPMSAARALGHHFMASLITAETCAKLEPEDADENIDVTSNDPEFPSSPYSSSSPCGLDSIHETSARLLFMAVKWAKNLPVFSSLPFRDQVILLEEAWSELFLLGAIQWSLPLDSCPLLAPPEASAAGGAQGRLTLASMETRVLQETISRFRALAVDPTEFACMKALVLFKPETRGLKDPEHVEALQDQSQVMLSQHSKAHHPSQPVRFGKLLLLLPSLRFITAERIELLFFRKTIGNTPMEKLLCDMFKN
# miR-122 sensor – miR-122 inhibition in Huh7 cells; Huh7 miR-122 Renilla luciferase sensor, 48 h; neutral wells = 0, positive control = 100; activation (reporter increase), % at 12.5 µM; 340,000 compounds, 0.3% hits; AID 602342;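 active means mean replicate activation score at least 90 and every replicate individually at or above 90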;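 further: higher luciferase means less miR-122 activity so hits act as miR-122 inhibitors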
# FGF22 binding – binders of recombinant human FGF22 by thermal shift; 340,000 compounds, 1.5% hits; AID 651658; Q9HCT0; SYPRO orange fluorescence; percent of sucrose octasulfate shift, DMSO zero; activity (Tm shift, normalised), % at 9.99 µM;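 active means mean Tm shift, scaled 0 neutral to 100 positive control, at about 1.3% or above, every replicate too, limit read from the data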
# Target sequence (Q9HCT0 whole entry, looked up): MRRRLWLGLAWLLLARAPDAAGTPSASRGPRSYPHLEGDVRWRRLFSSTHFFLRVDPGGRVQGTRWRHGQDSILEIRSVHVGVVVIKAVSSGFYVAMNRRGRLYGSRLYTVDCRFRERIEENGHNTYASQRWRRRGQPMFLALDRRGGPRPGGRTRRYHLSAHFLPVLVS
# NR2E3 ag-2 – NR2E3 (human) agonism | Q9Y5X4 | GST-NR2E3/biotin-RetCOR TR-FRET, 1536-well | inhibition of corepressor binding, % at 4.78 µM | 320,000 compounds, 0.12% hits | AID 2300;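 active means percent inhibition above the cutoff of mean plus 3 SD of all tested compounds, set per screening campaign, cut at about 20% in these data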;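 further: 0% = DMSO wells and 100% = biotin wells as full block of FRET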
#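 Test system – NR2E3–RetCOR corepressor complex · Quantity – NR2E3 fusion 1.35 nM · Buffer or medium – Tris pH 7.5 · Incubation – Compound–protein incubation for 5 h at 4 °C · Technique – TR-FRET, Eu(K)-anti-GST donor, streptavidin-D2 acceptor, ex 340, em 617/671 nm · Evaluation – percent inhibition of 671/617 nm emission ratio versus biotin and DMSO controls · Plate – 1536-well format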
# Jurkat NFkB inh – inhibitors of the PMA/ionomycin-induced NF-kB reporter in Jurkat cells; AID 435003; PMA/ionomycin-induced NF-kB luciferase reporter, luminescence; 330,000 compounds, 0.53% hits; inhibition, % at 4 µM; in the data active means inhibition above about 50%
# NR2E3 ag conf – NR2E3 agonism confirmed in two-hybrid assay; shares compounds with NR2E3 ag-1; CHO-S mammalian two-hybrid NR2E3-NCOR, luciferase luminescence; inhibition, % at 3.98 µM; 2,300 compounds, 51% hits;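 active means average inhibition above a cutoff equal to the mean inhibition of all tested compounds plus one SD, cut at about 70% in these data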;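 further: 0% = DMSO in NR2E3 cells and 100% = DMSO in cells lacking NR2E3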
# VP16 counter – GAL4-VP16 reporter inhibition in NR2E3 agonist counterscreen | inhibition, % at 3.98 µM | shares compounds with NR2E3 ag-1 | CHO-S GAL4-VP16 luciferase reporter, luminescence | 2,300 compounds, 29% hits;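 active means mean inhibition above a cutoff equal to the average over all tested compounds plus one standard deviation, cut at about 70% in these data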;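 further: luciferase from a UAS reporter driven by GAL4-VP16 transactivation; 0% = DMSO with VP16-transfected cells and 100% = DMSO with cells lacking VP16; higher means less reporter light so more repression of VP16 activity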
# Numbers without * were called inactive; . = not tested or not shown; [ ] = dose if it differs, or a comment.
SMILES,697 NFkB inh,NR2E3 ag-1,miR-122 sensor,FGF22 binding,NR2E3 ag-2,Jurkat NFkB inh,NR2E3 ag conf,VP16 counter
Cc1ccc(/C=N/Nc2nncc(-c3ccccc3)n2)o1,-4.6,-57.5,6.8,0.1,-0.8,-39.1,.,.
COCCN1CCN(C(=O)c2ccc3nc(Cc4ccc(OC)c(OC)c4)oc3c2)CC1,-36.0,69.9,.,-0.3,3.5,21.9,45.4,55.8
CO[C@H]1CN(C)C(=O)c2ccc(NS(C)(=O)=O)cc2OC[C@H](C)N(C(=O)C2CC2)C[C@@H]1C,.,.,.,-0.4,.,.,.,.
COc1ccc(/C=N/Nc2cc(C)nc(-n3nc(C)cc3C)n2)c(OC)c1,-6.2,64.5,.,0.4,1.6,13.5,7.8,5.4
O=C(C1CCC(CNS(=O)(=O)c2cccc3nsnc23)CC1)N1CC=C(c2ccccc2)CC1 (centres undefined),4.1,50.2,-2.6,0.1,1.6,-3.0,87.8*,56.4
Cc1ccc(OCC(=O)N2CCN(C(=O)Cc3ccccc3)CC2)cc1,16.8,-12.4,.,.,-0.6,-0.1,.,.
CC[C@H](C)[C@@H]1NC(=O)[C@@H](CC(C)C)NC(=O)[C@H](C(C)C)NC(=O)[C@H]2CSSC[C@H](NC1=O)C(=O)N2,.,101.9*,-25.8,-0.2,.,.,100.0*,98.1*
C=CCN(CC=C)C(=S)NC(=O)c1ccc([N+](=O)[O-])cc1,5.8,66.1,.,.,2.9,-1.5,-6.2,-10.3
Cc1cccc(N2CCN(C(=O)C3CCC(CNS(=O)(=O)c4cccs4)CC3)CC2)c1C (centres undefined),-39.3,48.5,-4.5,0.3,6.2,30.6,35.8,51.5
Cc1cc(Cl)ccc1OC(C)C(=O)Nc1ccc(C(=O)Nc2ccccc2C(=O)O)cc1 (centres undefined),-9.8,52.6,.,1.4*,4.4,-2.2,10.2,32.1
COc1ccc(N(CC(=O)NCCSc2ccccn2)S(C)(=O)=O)cc1,5.8,-0.8,-9.8,.,1.1,-12.3,.,.
CCOC(=O)c1ccc(Oc2cn[nH]c2-c2ccc(O)cc2O)cc1,-61.8,11.6,3.6,.,-1.6,9.3,.,.
CCOc1ccc(-c2nc(CSCC(=O)NCCCN3CCCC3=O)c(C)o2)cc1,14.4,59.6,0.8,-0.2,0.0,14.7,64.3,36.5
O=C(Nc1cccnc1)c1cc(Br)c(Br)s1,-6.5,3.5,.,-0.1,3.2,-32.8,.,.
COc1cccc(/C=N/Nc2nc(Nc3ccccc3)nc(-n3nc(C)cc3C)n2)c1O,9.3,94.6*,-0.8,.,2.7,-7.4,2.6,-21.7
O=C(C[C@H]1CC[C@H]2[C@@H](COC[C@H](O)CN2Cc2ccccc2F)O1)N[C@H]1CCN(Cc2ccccc2)C1,.,.,-1.2[16.7 µM],0.0,.,.,.,.
COc1ccc(NC(=O)Nc2ccc(Cc3ccncc3)cc2)c(OC)c1,0.6,51.0,-3.7,0.2,0.5,-21.6,28.9,14.7
NC(=O)c1cnn(Cc2ccc(Cl)cc2)c1N,-6.8,1.6,-2.9,.,5.1,0.9,.,.
CCOc1cc(/C=C2\C(=O)N(c3ccc(C(N)=O)cc3)N=C2C)ccc1OC(=O)c1cccs1,26.7,6.0,-6.2,.,12.0,7.7,.,.
O=C(Nc1ccc(N2CCOCC2)cc1)c1cccc(S(=O)(=O)N2CCCCC2)c1,2.6,-4.6,2.9,.,.,17.0,.,.
CN(C)C(=O)[C@H]1[C@H](CO)[C@H]2Cn3c(ccc(-c4cccc(F)c4)c3=O)[C@@H]1N2CC1CC1,.,.,-6.1[16.7 µM],.,.,.,.,.
Cc1ccc(NC(=O)c2nc[nH]c2C(=O)NCCCCCCNC(=O)c2[nH]cnc2C(=O)Nc2ccc(C)cc2)cc1,6.4,-24.3,-2.2,0.1,.,8.7,.,.
CCC(C)NS(=O)(=O)c1ccc(S(=O)(=O)N2CCCC3(CCCCC3)C2)cc1 (centres undefined),-11.4,85.2*,-2.7,.,-4.6,32.5,89.5*,73.3*
CCc1cc(OCCCSc2nc(C)cc(=O)[nH]2)ccc1Cl,0.0,56.3,-0.7,.,2.7,9.2,76.2*,42.9
CCOc1ccc(NS(=O)(=O)c2ccc(NC(=O)C3CC3)cc2)cc1,-10.7,38.4,.,0.0,-0.2,6.2,.,.
SMILES,697 NFkB inh,NR2E3 ag-1,miR-122 sensor,FGF22 binding,NR2E3 ag-2,Jurkat NFkB inh,NR2E3 ag conf,VP16 counter
COc1cnc(-c2ccccn2)nc1Oc1c(C)cccc1C,-9.9,57.3,-5.6,0.2,-0.2,9.0,28.1,-5.9
CC(=O)Nc1cccc(Oc2ncnc3scc(-c4ccccc4)c23)c1,-3.4,20.0,2.3,.,2.4,13.3,.,.
CC(C)(NO)/C(=N/O)c1ccc(Br)cc1,-2.2,48.0,-2.5,.,1.6,-7.8,12.5,-8.8
CN(C)c1ncnc2c1ccn2C1OC(CO)C(O)C1O (centres undefined),.,69.5,.,-0.3,.,.,72.1*,29.0
O=C(NC1CCCCCCC1)c1cc(COc2ccc3ncccc3c2)on1,.,79.6*,.,0.1,.,.,95.4*,87.6*
C/C(=N\NC(=S)Nc1cccc(C)c1)c1ccccc1,-34.7,71.2*,14.1,.,-1.8,-5.4,-17.8,-77.5
Fc1ccc2nc(C3CCCCN3Cc3nc(CC4CC4)no3)[nH]c2c1 (centres undefined),12.7,5.1,.,-0.1,1.8,20.5,.,.
CN(CC(=O)NCc1ccc(F)cc1)CC(=O)Nc1ccc(Cl)c(C(F)(F)F)c1,1.4,94.2*,-7.4,0.2,0.7,12.2,53.3,49.1
Nc1cc(S(=O)(=O)Nc2cc(Cl)ccc2Cl)ccc1N1CCOCC1,-11.7,52.8,33.2,0.4,-2.5,5.3,38.2,47.0
O=C(NCCc1csc(-c2ccccc2)n1)c1c(F)cccc1F,5.4,7.9,-2.9,-0.2,0.1,-1.4,.,.
Cc1ccccc1-n1c(C)nnc1SCC(=O)N(C)C1CCS(=O)(=O)C1 (centres undefined),11.9,-2.6,.,-0.7,0.5,1.6,.,.
O=C1NC(=S)S/C1=C\c1cc(Cl)ccc1Cl,.,80.7*,10.0,0.1,.,.,99.1*,68.6
c1ccc(-c2csc3ncnc(NCC4COc5ccccc5O4)c23)cc1 (centres undefined),.,91.3*,.,0.6,2.4,.,97.9*,89.3*
Nc1cc(S(=O)(=O)Nc2ccccc2Cl)ccc1N1CCCC1,-3.2,17.7,.,-0.8,3.1,1.7,.,.
C[C@@H]1CCCCO[C@H](CN(C)S(=O)(=O)c2ccccc2)[C@@H](C)CN([C@@H](C)CO)C(=O)c2cc(NS(=O)(=O)c3cn(C)cn3)ccc2O1,.,.,4.6[16.7 µM],-0.6,.,.,.,.
Cc1ccc(S(=O)(=O)Nc2ccc3nc(C)sc3c2)cc1,-22.5,71.9*,14.6,.,1.9,2.5,88.5*,75.8*
